# TDP2 inh = TDP2 (human) inhibition, absorbance primary screen; O95551; recombinant TDP2, T5PNP hydrolysis, p-nitrophenol absorbance 415 nm; inhibition, % at 12.8 µM; 370,000 tested, 0.34% active;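 active = inhibition above the mean of all tested compounds plus 3 SD, set per campaign, cut at about 25% in these data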;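 note: 0% = DMSO with enzyme and 100% = buffer with substrate but no TDP2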
# Target sequence (O95551 whole entry, looked up): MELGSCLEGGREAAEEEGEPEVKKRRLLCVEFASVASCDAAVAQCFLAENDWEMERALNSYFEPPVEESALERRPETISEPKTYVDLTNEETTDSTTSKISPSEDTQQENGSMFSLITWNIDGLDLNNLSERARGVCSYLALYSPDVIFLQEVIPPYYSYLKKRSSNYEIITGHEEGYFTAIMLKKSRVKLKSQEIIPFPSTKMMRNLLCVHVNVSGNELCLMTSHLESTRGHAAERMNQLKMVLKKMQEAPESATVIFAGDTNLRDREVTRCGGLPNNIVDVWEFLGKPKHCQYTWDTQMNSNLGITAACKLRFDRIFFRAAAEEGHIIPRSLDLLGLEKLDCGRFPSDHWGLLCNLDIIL
#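 Evaluation: % inhibition relative to enzyme-containing and enzyme-free wells. Material: recombinant human TDP2. Benchmarks: enzyme-free and DMSO wells. Timing: enzyme reaction with compound for 2 h at 37 °C. Compound dosing: 12.8 µM only. Measured by: p-Nitrophenol epi absorbance. Reagent: T5PNP substrate at 5 mM, a TopII-DNA adduct mimic. Replication: single well per compound.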
# UCH37 inh = blocks the human deubiquitinase UCH37 | Q9Y5K5 | purified proteasome/UCH37, Ub-AMC cleavage fluorescence | 330,000 tested, 0.33% active | inhibition, % (test concentration not listed);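 active = mean inhibition over replicate wells above about 20%, limit read from the data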;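 note: 0% = compound-free wells with enzyme and 100% = wells lacking proteasome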
#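 Reagent: Ub-AMC substrate; assay system: Proteasome-associated human UCH37 deubiquitinase; controls: no-proteasome and no-compound wells; read-out: % inhibition of Ub-AMC cleavage fluorescence; timing: 30 min preincubation with enzyme, 25 min cleavage at room temperature; signal: AMC fluorescence from Ub-AMC cleavage, excitation 355 nm, emission 460 nm; buffer or medium: Tris-HCl pH 7.4 plus ovalbumin, ATP-MgCl2, DTT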
# Casp6 inh = inhibitors of human caspase-6 | P55212 | purified caspase-6, Z-VEID-R110 cleavage fluorescence | inhibition, % at 12.5 µM | 350,000 tested, 0.53% active;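 active = mean inhibition across replicates at least about 35%, with every replicate also reaching that limit, limit read from the data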;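 note: 0% = median of neutral control wells and 100% = no fluorescence left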
# Target sequence (P55212 24-179 limits assumed): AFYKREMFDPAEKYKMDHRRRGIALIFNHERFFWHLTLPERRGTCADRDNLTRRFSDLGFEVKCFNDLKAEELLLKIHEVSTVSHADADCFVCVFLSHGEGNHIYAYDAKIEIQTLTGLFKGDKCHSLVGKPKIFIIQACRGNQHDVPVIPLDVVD
# Target sequence (P55212 194-293 limits assumed): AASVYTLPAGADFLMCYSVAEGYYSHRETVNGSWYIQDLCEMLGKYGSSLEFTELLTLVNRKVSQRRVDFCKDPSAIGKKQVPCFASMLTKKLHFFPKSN
# NSD2 HMT inh = blocks human histone methyltransferase NSD2; NSD2 peptide methylation, AlphaScreen, 120 min; inhibition, % at 12.5 µM; 310,000 tested, 0.54% active; in the data active = inhibition above about 50%
# LEDGF integ inh = blocks HIV-1 LEDGF/p75-dependent DNA integration. TR-FRET IN-LEDGF/p75 DNA integration, Eu/Cy5. inhibition, % at 3.7 µM. 370,000 tested, 0.64% active;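 active = inhibition above the screen-wide mean plus 3 SD, cut at about 13% in these data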;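 note: signal is the Cy5 over europium emission ratio at 671 and 618 nm; 0% = plate median of compound wells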
# The depositor's hits bear a star; · = not tested or not shown; ! = not active in a repeat. Sampled rows, rich in hits. Any-hit rate of the full collection: about 1.3%.
SMILES,TDP2 inh,UCH37 inh,Casp6 inh,NSD2 HMT inh,LEDGF integ inh
Cc1cc(C)cc(N=Cc2ccc([N+](=O)[O-])s2)c1,14.3,10.4,·,1.7,-0.7
C(/C=C/c1ccco1)=NN1CCN(c2ccccc2)CC1,·,6.6,·,·,·
CCOC(=O)C1CCN(C(=O)c2ccc(N(C)S(C)(=O)=O)cc2)CC1,0.8,3.0,·,-0.2,-3.0
COC/C=C/C1=CC2=CC(=O)C(C)(OC(=O)c3cnc4ccccc4n3)C(=O)C2=CN1CC1CC1 (configuration not stated),·,40.7*,·,·,·
CC(C)=NNc1cc([N+](=O)[O-])cc2c1C(=O)N(C)S2=O (configuration not stated),-0.6,3.3,40.0*,10.0,1.1
CCCCCC(=O)Nc1cc(S(=O)(=O)O)cc2cc(S(=O)(=O)O)cc(O)c12,-1.8,·,98.1*,105.0*,90.7*
Oc1ccc(/C=N/Nc2ccnc3cc(Cl)ccc23)cc1O,-8.1,·,46.6*,3.0,-1.7
O=[N+]([O-])c1cc2oc3c(c2c(C=NCc2ccncc2)c1O)CCCC3,·,16.3,·,64.7*,·
C(=NNc1nc2ccccc2s1)c1cccs1,·,3.8,·,·,·
O=C(COC(=O)Cc1ccc(S(=O)(=O)N2CCOCC2)s1)Nc1ccc(F)cc1F,-2.4,2.0,43.0*,-1.0,-6.3
Cc1cc2nc3s/c(=C/c4ccc(-c5ccccc5C(=O)O)o4)c(=O)n3c2cc1C,2.0,·,36.0*,23.1,-5.3
COC1=C(Br)C(=O)c2ncccc2C1=O,94.2*,·,97.9*,·,14.9*
CC(=O)c1cccc(OCc2cc(C(=O)NCCC3=CCCCC3)no2)c1,-12.2,22.2*,3.3,0.5,-3.7
CN(c1ccc(OCC(=O)Nc2cc(Cl)ccc2C(=O)O)cc1)S(=O)(=O)c1ccc(F)cc1,-1.3,1.3,36.3*,8.1,1.1
CC(=NNC(=O)CNC(=O)c1ccncc1)c1ccc(Cl)cc1,·,2.5,·,·,·
CCCN(CCC)CCCNC(=S)Nc1ccc2nc(N3CCN(C)CC3)cc(C)c2c1,1.5,-8.8,-63.5,35.0,4.5
O=C(CC(=O)NN=Cc1ccccc1O)NCc1cccnc1,·,-17.2,·,·,·
CN(C)CCNC(=O)C(=NO)c1ccccn1,·,0.5,·,·,·
COC(=O)Cc1cc(=O)n(-c2nc3ccccc3[nH]2)[nH]1,-11.1,4.3,44.1*,19.5,10.2
CC(=NNC(=O)c1ccc(-n2cnnn2)cc1)c1ccc(Cl)cc1,·,0.4,·,·,·
O=C(NCCc1ccc(O)cc1)c1ccc(Cl)cc1,-0.2,31.4*,·,-2.3,1.5
NC(=O)c1ccc(N=Cc2ccc([N+](=O)[O-])s2)cc1,-0.5,61.7*,2.4,27.1,3.3
CCN(CC)C(=O)c1sc(NC(=O)c2cccc([N+](=O)[O-])c2)c(C#N)c1C,-6.1,8.0,0.2,-1.3,-1.7
C[C@H](NC(=O)c1nc[nH]c1C(=O)NCCCCCNC(=O)OC(C)(C)C)C(=O)OC(C)(C)C,7.4,1.5,-0.3,·,1.4
CC(/C=C/C=C/c1ccccc1)=NNC(=O)c1cccnc1,·,24.3*,·,·,·
SMILES,TDP2 inh,UCH37 inh,Casp6 inh,NSD2 HMT inh,LEDGF integ inh
CCN1CCN(CCCNC(=O)CS(=O)(=O)Cc2nc(-c3ccccc3C)oc2C)CC1,-1.5,4.0,-36.4,4.1,-4.9
C[n+]1cccc(C2C(C#N)=C(N)Oc3c2ccc2ccccc32)c1 (configuration not stated),-0.1,5.9,-9.6,4.9,1.6
O=C(NN=Cc1ccc(Cl)cc1)c1ccc2c(c1)OCO2,·,3.5,·,·,·
S=c1[nH]nc(-c2ccccn2)n1N=Cc1ccc(Br)s1,·,3.2,·,·,·
Cc1ccc(NC(=O)c2ccc(CN3CCc4ccccc4C3)cc2)cc1,-4.7,22.2*,·,2.7,-2.1
Cc1ccc(C(=O)NN=C/C=C/c2ccccc2[N+](=O)[O-])cn1,·,8.4,·,·,·
C[C@H](CO)N1C[C@H](C)[C@@H](CN(C)S(=O)(=O)c2ccc3c(c2)OCCCO3)OCc2cn(nn2)CCCC1=O,-9.2,·,47.0*!,·,3.8
COc1ccc(-c2cc(C(=O)O)c(C)o2)cc1OC,-5.8,3.1,·,21.3,-0.1
COc1ccccc1N1CCN(C(=O)C(C)CS(=O)(=O)c2ccc3c(c2)NC(=O)CS3)CC1 (configuration not stated),-6.3,7.4,68.2*,1.6,56.7*
Nc1nc(Sc2ccc([N+](=O)[O-])c3nonc23)c2[nH]cnc2n1,1.2,·,72.1*,35.8,4.8
Cc1nnc(NN=Cc2ccc(Br)cc2)n1N,·,3.8,·,·,·
Cc1ccc(NC(=O)CN2C(=O)N/C(=C\c3cccn3-c3cccc(C(=O)O)c3)C2=O)cc1,·,9.1,·,30.8,·
O=C(NN=Cc1sc(=O)[nH]c1-[n+]1ccccc1)c1ccccc1[O-],·,20.4*,·,·,·
COc1ccc(C2/C(=C(/O)c3ccc4c(c3)CC(C)O4)C(=O)C(=O)N2CCCN2CCOCC2)cc1 (configuration not stated),-10.2,21.1*,-1.5,2.3,1.8
Cc1ccccc1N=C1NC(=O)/C(=C/c2cccn2C)S1,-28.2,8.6,-16.4,12.5,5.4
CC1COCC(C)N1C1=C(Cl)C(=O)c2ccccc2C1=O (configuration not stated),22.0,·,33.1,107.1*,2.1
Cc1nn(-c2ccccc2)c(C)c1C=NNC(=O)c1cc(O)cc(O)c1,·,5.9,·,·,·
C[C@H](CO)N1C[C@H](C)[C@@H](CN(C)C(=O)c2ccncc2)OCc2cnnn2CCCC1=O,-6.6,·,39.1*!,·,0.9
CC(C)S(=O)(=O)C1=NSC2=NC(=O)/C(=C\c3ccc(-c4cccc(C(=O)O)c4)o3)C(=N)N21,-2.3,22.5*,12.1,17.7,4.3
C[C@H](CO)N1C[C@H](C)[C@H](CN(C)Cc2ccc(Oc3ccccc3)cc2)Oc2ccc(NS(=O)(=O)c3ccccc3)cc2CC1=O,·,·,51.8*,·,·
COc1cc(-c2noc(C)c2/C=C/c2ccc(C(=O)O)cc2)cc(OC)c1OC,6.0,6.2,35.4*,·,1.8
Cc1ccc(-c2nc3ccc([N+](=O)[O-])cc3[nH]2)cc1,3.2,4.2,1.6,3.5,1.3
CCN=C1S/C(=C\c2ccc(-c3cccc(C(=O)O)c3)o2)C(=O)N1CC,·,-24.2,·,9.9,·
Cc1nnc(NC(=O)CCC2CCCCC2)s1,0.8,·,0.6,-0.8,-3.9
CC(Cc1c[nH]c2ccccc12)C(=O)O (configuration not stated),4.5,1.6,37.9*,·,2.6
CN(C)/C=C/C(=O)c1ccc(Cl)cc1,2.6,15.4,·,7.4,-2.1
COc1ccc(C(=O)Oc2cc(C=NNC(N)=S)ccc2OC)cc1,·,7.0,·,·,·
COC(=O)NN=Cc1cccc(OC(=O)c2ccc3c(c2)OCO3)c1,·,1.6,·,·,·
CC[n+]1c(/C=C/c2ccc(N(C)C)cc2)ccc2ccccc21,4.8,23.4*,0.1,40.5,-5.9
CC(=O)C(C(C)=O)c1c(Cl)c(O)c(O)c2c(C(=O)c3ccccc3)coc12,-17.4,-0.8,·,·,51.0*

# Source: PubChem BioAssay (several laboratories)
